Results reported in ChEMBL document CHEMBL5724801, “EUbOPEN Chemogenomics Library - Multiplex” (2024).
Values joined by “and” are separate entries in the source; they are usually repeats but may differ in a detail not shown here. Equal entries are not always repeated.

Test system: HEK-293T
Test: Multiplex assay against HEK293T
Format: toxicity, cell-based
Conditions: human
Procedure, shortened: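 Tubulin, mitochondrial-mass and membrane-permeability phenotypes are per cents of healthy-nucleus cells. Cells were gated by CellPathfinder machine learning into Hoechst high-intensity objects or normal cells, normal cells into healthy, pyknosed or fragmented nuclei, and pyknosed cells into mitotic or apoptotic. Before that, live cells stained at seeding with Hoechst33342, BioTracker Green Microtubule Cytoskeleton Dye, MitoTracker Red and Annexin V Alexa Fluor 680 were imaged on a CQ1 microscope at 37°C and 5% CO2 after compound addition.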

[1] = 12 h, 1 µM, compound concentration 1 uM
[2] = 12 h, 10 µM, compound concentration 10 uM
[3] = 24 h, 1 µM, compound concentration 1 uM
[4] = 24 h, 10 µM, compound concentration 10 uM
[5] = 48 h, 1 µM, compound concentration 1 uM
[6] = 48 h, 10 µM, compound concentration 10 uM

SMILES: Cl.Cl.OCCOCCN1CCN(C(c2ccccc2)c2ccc(Cl)cc2)CC1 (stereo not given) [HYDROXYZINE HYDROCHLORIDE]
- Population Apoptotic (%) [1]: 34% and 70%
- Population Fragmented Nuclei (%) [1]: 7% and 5%
- Population Healthy Nuclei (%) [1]: 79% and 84%
- Population Hoechst High Intensity Objects (%) [1]: 6% and 9%
- Population Membrane Permeable-Phenotype (%) [1]: 0%
- Population Mitochondria Different-Phenotype (%) [1]: 48% and 58%
- Population Mitotic Cells (%) [1]: 66% and 29%
- Population Normal (%) [1]: 93% and 90%
- Population Pyknosed Nuclei (%) [1]: 13% and 9%
- Population Tubulin-Different-Phenotype (%) [1]: 24% and 28%
- Total Cell Count [1]: 394 and 362
- Population Apoptotic (%) [2]: 49% and 68%
- Population Fragmented Nuclei (%) [2]: 8% and 6%
- Population Healthy Nuclei (%) [2]: 71% and 73%
- Population Hoechst High Intensity Objects (%) [2]: 11% and 19%
- Population Membrane Permeable-Phenotype (%) [2]: 0% and 1%
- Population Mitochondria Different-Phenotype (%) [2]: 71% and 83%
- Population Mitotic Cells (%) [2]: 50% and 31%
- Population Normal (%) [2]: 88% and 80%
- Population Pyknosed Nuclei (%) [2]: 19% and 20%
- Population Tubulin-Different-Phenotype (%) [2]: 65% and 59%
- Total Cell Count [2]: 354 and 327
- Population Apoptotic (%) [3]: 22% and 43%
- Population Fragmented Nuclei (%) [3]: 10% and 11%
- Population Healthy Nuclei (%) [3]: 78%
- Population Membrane Permeable-Phenotype (%) [3]: 0%
- Population Mitochondria Different-Phenotype (%) [3]: 34% and 41%
- Population Mitotic Cells (%) [3]: 77% and 56%
- Population Normal (%) [3]: 97% and 86%
- Population Pyknosed Nuclei (%) [3]: 11% and 9%
- Population Tubulin-Different-Phenotype (%) [3]: 22% and 17%
- Total Cell Count [3]: 566 and 481
- Population Apoptotic (%) [4]: 29% and 59%
- Population Fragmented Nuclei (%) [4]: 10% and 8%
- Population Healthy Nuclei (%) [4]: 74% and 71%
- Population Hoechst High Intensity Objects (%) [4]: 8% and 22%
- Population Membrane Permeable-Phenotype (%) [4]: 0%
- Population Mitochondria Different-Phenotype (%) [4]: 55% and 72%
- Population Mitotic Cells (%) [4]: 70% and 40%
- Population Normal (%) [4]: 91% and 77%
- Population Pyknosed Nuclei (%) [4]: 15% and 19%
- Population Tubulin-Different-Phenotype (%) [4]: 49% and 43%
- Total Cell Count [4]: 472 and 383
- Population Apoptotic (%) [5]: 23% and 46%
- Population Fragmented Nuclei (%) [5]: 14%
- Population Healthy Nuclei (%) [5]: 79%
- Population Hoechst High Intensity Objects (%) [5]: 1% and 3%
- Population Membrane Permeable-Phenotype (%) [5]: 1% and 0%
- Population Mitochondria Different-Phenotype (%) [5]: 19%
- Population Mitotic Cells (%) [5]: 76% and 53%
- Population Normal (%) [5]: 98% and 96%
- Population Pyknosed Nuclei (%) [5]: 5% and 6%
- Population Tubulin-Different-Phenotype (%) [5]: 14% and 12%
- Total Cell Count [5]: 932 and 676
- Population Apoptotic (%) [6]: 38% and 60%
- Population Fragmented Nuclei (%) [6]: 14% and 15%
- Population Healthy Nuclei (%) [6]: 76% and 72%
- Population Hoechst High Intensity Objects (%) [6]: 6% and 16%
- Population Membrane Permeable-Phenotype (%) [6]: 0%
- Population Mitochondria Different-Phenotype (%) [6]: 45% and 53%
- Population Mitotic Cells (%) [6]: 61% and 40%
- Population Normal (%) [6]: 93% and 83%
- Population Pyknosed Nuclei (%) [6]: 9% and 12%
- Population Tubulin-Different-Phenotype (%) [6]: 35%
- Total Cell Count [6]: 627 and 539

SMILES: Cc1nc2ccc(Oc3ccc(F)cc3)cc2c(=O)n1C[C@H]1CCCN(C(C)C)C1.Cl
- Population Apoptotic (%) [1]: 40% and 61%
- Population Fragmented Nuclei (%) [1]: 7% and 5%
- Population Healthy Nuclei (%) [1]: 80% and 70%
- Population Membrane Permeable-Phenotype (%) [1]: 0%
- Population Mitochondria Different-Phenotype (%) [1]: 50% and 69%
- Population Mitotic Cells (%) [1]: 60% and 38%
- Population Normal (%) [1]: 93% and 72%
- Population Pyknosed Nuclei (%) [1]: 11% and 24%
- Population Tubulin-Different-Phenotype (%) [1]: 42% and 34%
- Total Cell Count [1]: 381 and 204
- Population Apoptotic (%) [2]: 54% and 61%
- Population Fragmented Nuclei (%) [2]: 7% and 8%
- Population Healthy Nuclei (%) [2]: 78% and 74%
- Population Hoechst High Intensity Objects (%) [2]: 17% and 20%
- Population Membrane Permeable-Phenotype (%) [2]: 0%
- Population Mitochondria Different-Phenotype (%) [2]: 81% and 94%
- Population Mitotic Cells (%) [2]: 45% and 38%
- Population Normal (%) [2]: 82% and 79%
- Population Pyknosed Nuclei (%) [2]: 13% and 17%
- Population Tubulin-Different-Phenotype (%) [2]: 76% and 73%
- Total Cell Count [2]: 405 and 310
- Population Apoptotic (%) [3]: 31% and 37%
- Population Fragmented Nuclei (%) [3]: 11%
- Population Healthy Nuclei (%) [3]: 80% and 72%
- Population Membrane Permeable-Phenotype (%) [3]: 0%
- Population Mitochondria Different-Phenotype (%) [3]: 36% and 52%
- Population Mitotic Cells (%) [3]: 68% and 62%
- Population Normal (%) [3]: 95% and 77%
- Population Pyknosed Nuclei (%) [3]: 8% and 16%
- Population Tubulin-Different-Phenotype (%) [3]: 27% and 20%
- Total Cell Count [3]: 553 and 281
- Population Apoptotic (%) [4]: 49% and 68%
- Population Fragmented Nuclei (%) [4]: 10% and 11%
- Population Healthy Nuclei (%) [4]: 73% and 75%
- Population Hoechst High Intensity Objects (%) [4]: 12% and 23%
- Population Membrane Permeable-Phenotype (%) [4]: 3% and 0%
- Population Mitochondria Different-Phenotype (%) [4]: 67% and 88%
- Population Mitotic Cells (%) [4]: 50% and 31%
- Population Normal (%) [4]: 87% and 76%
- Population Pyknosed Nuclei (%) [4]: 15% and 12%
- Population Tubulin-Different-Phenotype (%) [4]: 70% and 68%
- Total Cell Count [4]: 525 and 334
- Population Apoptotic (%) [5]: 27% and 60%
- Population Fragmented Nuclei (%) [5]: 19% and 13%
- Population Healthy Nuclei (%) [5]: 75% and 80%
- Population Hoechst High Intensity Objects (%) [5]: 1% and 7%
- Population Membrane Permeable-Phenotype (%) [5]: 1% and 0%
- Population Mitochondria Different-Phenotype (%) [5]: 22% and 36%
- Population Mitotic Cells (%) [5]: 72% and 39%
- Population Normal (%) [5]: 98% and 92%
- Population Pyknosed Nuclei (%) [5]: 5% and 6%
- Population Tubulin-Different-Phenotype (%) [5]: 14%
- Total Cell Count [5]: 901 and 380
- Population Apoptotic (%) [6]: 47% and 67%
- Population Fragmented Nuclei (%) [6]: 15% and 17%
- Population Healthy Nuclei (%) [6]: 74% and 72%
- Population Hoechst High Intensity Objects (%) [6]: 11% and 22%
- Population Membrane Permeable-Phenotype (%) [6]: 2% and 0%
- Population Mitochondria Different-Phenotype (%) [6]: 60% and 69%
- Population Mitotic Cells (%) [6]: 52% and 32%
- Population Normal (%) [6]: 88% and 78%
- Population Pyknosed Nuclei (%) [6]: 9%
- Population Tubulin-Different-Phenotype (%) [6]: 62% and 58%
- Total Cell Count [6]: 754 and 459

SMILES: Cc1ccc(/C(=C\CN2CCCC2)c2ccccn2)cc1 [TRIPROLIDINE]
- Population Apoptotic (%) [1]: 34% and 50%
- Population Fragmented Nuclei (%) [1]: 6% and 3%
- Population Healthy Nuclei (%) [1]: 83% and 84%
- Population Hoechst High Intensity Objects (%) [1]: 7% and 5%
- Population Membrane Permeable-Phenotype (%) [1]: 0%
- Population Mitochondria Different-Phenotype (%) [1]: 45% and 55%
- Population Mitotic Cells (%) [1]: 65% and 50%
- Population Normal (%) [1]: 92% and 94%
- Population Pyknosed Nuclei (%) [1]: 9% and 11%
- Population Tubulin-Different-Phenotype (%) [1]: 24% and 17%
- Total Cell Count [1]: 424 and 446
- Population Apoptotic (%) [2]: 44%
- Population Fragmented Nuclei (%) [2]: 10% and 6%
- Population Healthy Nuclei (%) [2]: 72% and 77%
- Population Hoechst High Intensity Objects (%) [2]: 15% and 8%
- Population Membrane Permeable-Phenotype (%) [2]: 0%
- Population Mitochondria Different-Phenotype (%) [2]: 67% and 74%
- Population Mitotic Cells (%) [2]: 56%
- Population Normal (%) [2]: 84% and 91%
- Population Pyknosed Nuclei (%) [2]: 16% and 15%
- Population Tubulin-Different-Phenotype (%) [2]: 53% and 45%
- Total Cell Count [2]: 368 and 344
- Population Apoptotic (%) [3]: 30%
- Population Fragmented Nuclei (%) [3]: 10% and 9%
- Population Healthy Nuclei (%) [3]: 78% and 82%
- Population Hoechst High Intensity Objects (%) [3]: 3% and 7%
- Population Membrane Permeable-Phenotype (%) [3]: 0%
- Population Mitochondria Different-Phenotype (%) [3]: 27% and 34%
- Population Mitotic Cells (%) [3]: 70% and 69%
- Population Normal (%) [3]: 96% and 92%
- Population Pyknosed Nuclei (%) [3]: 10% and 7%
- Population Tubulin-Different-Phenotype (%) [3]: 18% and 9%
- Total Cell Count [3]: 574 and 541
- Population Apoptotic (%) [4]: 36% and 27%
- Population Fragmented Nuclei (%) [4]: 8% and 9%
- Population Healthy Nuclei (%) [4]: 78% and 80%
- Population Hoechst High Intensity Objects (%) [4]: 9% and 4%
- Population Membrane Permeable-Phenotype (%) [4]: 0%
- Population Mitochondria Different-Phenotype (%) [4]: 55% and 54%
- Population Mitotic Cells (%) [4]: 63% and 72%
- Population Normal (%) [4]: 90% and 95%
- Population Pyknosed Nuclei (%) [4]: 13% and 10%
- Population Tubulin-Different-Phenotype (%) [4]: 43% and 26%
- Total Cell Count [4]: 490 and 464
- Population Apoptotic (%) [5]: 16% and 37%
- Population Fragmented Nuclei (%) [5]: 14% and 10%
- Population Healthy Nuclei (%) [5]: 79% and 84%
- Population Hoechst High Intensity Objects (%) [5]: 1% and 3%
- Population Membrane Permeable-Phenotype (%) [5]: 2% and 1%
- Population Mitochondria Different-Phenotype (%) [5]: 17% and 13%
- Population Mitotic Cells (%) [5]: 83% and 62%
- Population Normal (%) [5]: 98% and 96%
- Population Pyknosed Nuclei (%) [5]: 6% and 4%
- Population Tubulin-Different-Phenotype (%) [5]: 11% and 6%
- Total Cell Count [5]: 950 and 837
- Population Apoptotic (%) [6]: 43% and 33%
- Population Fragmented Nuclei (%) [6]: 16% and 13%
- Population Healthy Nuclei (%) [6]: 74% and 78%
- Population Hoechst High Intensity Objects (%) [6]: 6% and 4%
- Population Membrane Permeable-Phenotype (%) [6]: 0% and 1%
- Population Mitochondria Different-Phenotype (%) [6]: 46% and 43%
- Population Mitotic Cells (%) [6]: 56% and 66%
- Population Normal (%) [6]: 93% and 95%
- Population Pyknosed Nuclei (%) [6]: 9% and 7%
- Population Tubulin-Different-Phenotype (%) [6]: 29% and 25%
- Total Cell Count [6]: 674 and 644
